The term MIC denotes the smallest concentration in the dilution series that meets the test's criterion for growth inhibition.

Converted amounts (≈) assume the structure as drawn.

In ChEMBL document CHEMBL1126175, “Synthesis and antibacterial activity of new tetracyclic quinolone antibacterials” (J Med Chem, 1992) one finds MIC data, which are given here for 6 molecules.

For the first experiment, the system named is Escherichia coli. Put plainly: In vitro antibacterial activity against Escherichia coli KC-14, Ec(K), (gram-negative). The class given is functional. An outline of the steps:
(§1)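 MIC by serial 2-fold agar dilution on Mueller–Hinton agar; inoculum about 10^6 CFU/mL; MIC taken as lowest concentration preventing visible growth after 18 h at 37 °C.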
With `CSc1c(F)cc2c(=O)c(C(=O)O)c3scc4n3c2c1OC4`, the lowest concentration to inhibit growth (MIC) was 0.2 µg/mL (≈ 0.593 µM).

Molecule `CCn1cc(C(=O)O)c(=O)c2cc(F)c(N3CCNCC3)nc21` [ENOXACIN] displayed an MIC of 0.2 µg/mL (≈ 0.624 µM).

`CN(C)c1c(F)cc2c(=O)c(C(=O)O)c3scc4n3c2c1OC4` had a minimum inhibitory concentration (MIC) of 0.39 µg/mL (≈ 1.17 µM).

On to `O=C(O)c1c(=O)c2cc(F)c(N3CCOCC3)c3c2n2c(csc12)CO3`, for which the MIC turned out to be 0.39 µg/mL (≈ 1.04 µM).

`CC1CN(c2c(F)cc3c(=O)c(C(=O)O)c4scc5n4c3c2OC5)CCN1` (configuration not stated) came in with a minimum inhibitory concentration (MIC) of 0.1 µg/mL (≈ 0.257 µM).

A further experiment deals with Enterococcus faecalis. Description: In vitro antibacterial activity against Enterococcus faecalis IID 682,[…],(gram-positive). The class given is functional. An outline of the steps: as §1
With `Cl.O=C(O)c1cn(C2CC2)c2cc(N3CCNCC3)c(F)cc2c1=O` [CIPROFLOXACIN HYDROCHLORIDE], the minimum inhibitory concentration (MIC) came to 0.78 µg/mL.

The molecule `CSc1c(F)cc2c(=O)c(C(=O)O)c3scc4n3c2c1OC4` returned an MIC of 3.13 µg/mL (≈ 9.28 µM).

Molecule `CCn1cc(C(=O)O)c(=O)c2cc(F)c(N3CCNCC3)nc21` [ENOXACIN] registered an MIC of 3.13 µg/mL (≈ 9.77 µM).

Turning to `CN(C)c1c(F)cc2c(=O)c(C(=O)O)c3scc4n3c2c1OC4`, the MIC stood at 0.78 µg/mL (≈ 2.33 µM).

Take `O=C(O)c1c(=O)c2cc(F)c(N3CCOCC3)c3c2n2c(csc12)CO3`: the MIC came out at 0.39 µg/mL (≈ 1.04 µM).

In the case of `CC1CN(c2c(F)cc3c(=O)c(C(=O)O)c4scc5n4c3c2OC5)CCN1` (configuration not stated), the minimum inhibitory concentration (MIC) worked out at 0.78 µg/mL (≈ 2 µM).

The subject of the next experiment is Pseudomonas aeruginosa. Description: In vitro antibacterial activity against Pseudomonas aeruginosa IFO 3445,Pa(I),(gram-negative). The class given is functional. An outline of the steps:
as §1
For the molecule `Cl.O=C(O)c1cn(C2CC2)c2cc(N3CCNCC3)c(F)cc2c1=O` [CIPROFLOXACIN HYDROCHLORIDE], the MIC was determined as 0.78 µg/mL.

`CSc1c(F)cc2c(=O)c(C(=O)O)c3scc4n3c2c1OC4` came in with an MIC of 1.56 µg/mL (≈ 4.62 µM).

`CCn1cc(C(=O)O)c(=O)c2cc(F)c(N3CCNCC3)nc21` [ENOXACIN]: it took 1.56 µg/mL (≈ 4.87 µM) to inhibit growth (MIC).

`CN(C)c1c(F)cc2c(=O)c(C(=O)O)c3scc4n3c2c1OC4` returned an MIC of 1.56 µg/mL (≈ 4.67 µM).

`O=C(O)c1c(=O)c2cc(F)c(N3CCOCC3)c3c2n2c(csc12)CO3` showed an MIC of 1.56 µg/mL (≈ 4.14 µM).

Consider `CC1CN(c2c(F)cc3c(=O)c(C(=O)O)c4scc5n4c3c2OC5)CCN1` (configuration not stated), for which 1.56 µg/mL (≈ 4.01 µM) was the least that counted as inhibitory (MIC).

The next experiment concerns Klebsiella pneumoniae. Put plainly: In vitro antibacterial activity against klebsiella pneumoniae B54,Kp,(gram-negative). It is filed as functional.
Regarding `CSc1c(F)cc2c(=O)c(C(=O)O)c3scc4n3c2c1OC4`, 0.39 µg/mL (≈ 1.16 µM) was the least that counted as inhibitory (MIC).

Turning to `CCn1cc(C(=O)O)c(=O)c2cc(F)c(N3CCNCC3)nc21` [ENOXACIN], the minimum inhibitory concentration (MIC) came out at 0.1 µg/mL (≈ 0.312 µM).

In turn, `CN(C)c1c(F)cc2c(=O)c(C(=O)O)c3scc4n3c2c1OC4` displayed a minimum inhibitory concentration (MIC) of 0.2 µg/mL (≈ 0.598 µM).

`O=C(O)c1c(=O)c2cc(F)c(N3CCOCC3)c3c2n2c(csc12)CO3` yielded an MIC of 0.2 µg/mL (≈ 0.531 µM).

Molecule `CC1CN(c2c(F)cc3c(=O)c(C(=O)O)c4scc5n4c3c2OC5)CCN1` (configuration not stated) yielded a minimal inhibitory concentration (MIC) of 0.1 µg/mL (≈ 0.257 µM).

Another experiment concerns Staphylococcus aureus. Description: In vitro antibacterial activity against staphylococcus aureus IID 803,(gram-positive). The class given is functional. An outline of the steps: as §1
The molecule `Cl.O=C(O)c1cn(C2CC2)c2cc(N3CCNCC3)c(F)cc2c1=O` [CIPROFLOXACIN HYDROCHLORIDE] registered a minimal inhibitory concentration (MIC) of 0.78 µg/mL.

`CSc1c(F)cc2c(=O)c(C(=O)O)c3scc4n3c2c1OC4` registered a minimal inhibitory concentration (MIC) of 0.1 µg/mL (≈ 0.296 µM).

In turn, `CCn1cc(C(=O)O)c(=O)c2cc(F)c(N3CCNCC3)nc21` [ENOXACIN] came in with an MIC of 0.78 µg/mL (≈ 2.44 µM).

`CN(C)c1c(F)cc2c(=O)c(C(=O)O)c3scc4n3c2c1OC4` showed an MIC of 0.1 µg/mL (≈ 0.299 µM).

In the case of `O=C(O)c1c(=O)c2cc(F)c(N3CCOCC3)c3c2n2c(csc12)CO3`, the minimum inhibitory concentration (MIC) is 0.05 µg/mL (≈ 0.133 µM).

In the case of `CC1CN(c2c(F)cc3c(=O)c(C(=O)O)c4scc5n4c3c2OC5)CCN1` (configuration not stated), the MIC was 0.2 µg/mL (≈ 0.514 µM).

For a further experiment, the system named is Staphylococcus epidermidis. Description: In vitro antibacterial activity against staphylococcus epidermidis IAM 1296, (gram-positive). It is filed as functional. An outline of the steps:
as §1
`Cl.O=C(O)c1cn(C2CC2)c2cc(N3CCNCC3)c(F)cc2c1=O` [CIPROFLOXACIN HYDROCHLORIDE]: the MIC is 1.56 µg/mL.

As to `CSc1c(F)cc2c(=O)c(C(=O)O)c3scc4n3c2c1OC4`, it took 0.2 µg/mL (≈ 0.593 µM) to inhibit growth (MIC).

The molecule `CCn1cc(C(=O)O)c(=O)c2cc(F)c(N3CCNCC3)nc21` [ENOXACIN] registered a minimum inhibitory concentration (MIC) of 3.13 µg/mL (≈ 9.77 µM).

Molecule `CN(C)c1c(F)cc2c(=O)c(C(=O)O)c3scc4n3c2c1OC4` gave an MIC of 0.1 µg/mL (≈ 0.299 µM).

Regarding `O=C(O)c1c(=O)c2cc(F)c(N3CCOCC3)c3c2n2c(csc12)CO3`, the minimum inhibitory concentration (MIC) is 0.1 µg/mL (≈ 0.266 µM).

Take `CC1CN(c2c(F)cc3c(=O)c(C(=O)O)c4scc5n4c3c2OC5)CCN1` (configuration not stated): the MIC amounted to 0.78 µg/mL (≈ 2 µM).

The next experiment deals with Pseudomonas aeruginosa. Put plainly: In vitro antibacterial activity against Pseudomonas aeruginosa E-2,Pa(E),(gram-negative). The class given is functional. An outline of the steps:
as §1
`Cl.O=C(O)c1cn(C2CC2)c2cc(N3CCNCC3)c(F)cc2c1=O` [CIPROFLOXACIN HYDROCHLORIDE] came in with a minimal inhibitory concentration (MIC) of 0.78 µg/mL.

Regarding `CSc1c(F)cc2c(=O)c(C(=O)O)c3scc4n3c2c1OC4`, the MIC was 3.13 µg/mL (≈ 9.28 µM).

`CCn1cc(C(=O)O)c(=O)c2cc(F)c(N3CCNCC3)nc21` [ENOXACIN] gave an MIC of 1.56 µg/mL (≈ 4.87 µM).

`CN(C)c1c(F)cc2c(=O)c(C(=O)O)c3scc4n3c2c1OC4` showed an MIC of 6.25 µg/mL (≈ 18.7 µM).

Molecule `O=C(O)c1c(=O)c2cc(F)c(N3CCOCC3)c3c2n2c(csc12)CO3` showed a minimal inhibitory concentration (MIC) of 0.39 µg/mL (≈ 1.04 µM).

Consider `CC1CN(c2c(F)cc3c(=O)c(C(=O)O)c4scc5n4c3c2OC5)CCN1` (configuration not stated), for which the lowest concentration to inhibit growth (MIC) was 0.78 µg/mL (≈ 2 µM).

The subject of the next experiment is Staphylococcus aureus. Description: In vitro antibacterial activity against staphylococcus aureus FDA 209P JC-1,Sa(F)(gram-positive). The class given is functional. The method in brief:
as §1
As for `Cl.O=C(O)c1cn(C2CC2)c2cc(N3CCNCC3)c(F)cc2c1=O` [CIPROFLOXACIN HYDROCHLORIDE], the MIC was determined as 0.2 µg/mL.

Molecule `CSc1c(F)cc2c(=O)c(C(=O)O)c3scc4n3c2c1OC4` displayed a minimal inhibitory concentration (MIC) of 0.2 µg/mL (≈ 0.593 µM).

Consider `CCn1cc(C(=O)O)c(=O)c2cc(F)c(N3CCNCC3)nc21` [ENOXACIN], for which the lowest concentration to inhibit growth (MIC) was 0.78 µg/mL (≈ 2.44 µM).

Molecule `CN(C)c1c(F)cc2c(=O)c(C(=O)O)c3scc4n3c2c1OC4` registered a minimum inhibitory concentration (MIC) of 0.2 µg/mL (≈ 0.598 µM).

With `O=C(O)c1c(=O)c2cc(F)c(N3CCOCC3)c3c2n2c(csc12)CO3`, the minimum inhibitory concentration (MIC) came out at 0.05 µg/mL (≈ 0.133 µM).

Molecule `CC1CN(c2c(F)cc3c(=O)c(C(=O)O)c4scc5n4c3c2OC5)CCN1` (configuration not stated) registered an MIC of 0.2 µg/mL (≈ 0.514 µM).

In a further experiment the test system is Escherichia coli. Put plainly: In vitro antibacterial activity against Escherichia coli NIHJ JC-2,(gram-negative).
`Cl.O=C(O)c1cn(C2CC2)c2cc(N3CCNCC3)c(F)cc2c1=O` [CIPROFLOXACIN HYDROCHLORIDE] returned a minimal inhibitory concentration (MIC) of 0.05 µg/mL.

As for `CSc1c(F)cc2c(=O)c(C(=O)O)c3scc4n3c2c1OC4`, inhibition of growth (MIC) required 0.39 µg/mL (≈ 1.16 µM).

Molecule `CCn1cc(C(=O)O)c(=O)c2cc(F)c(N3CCNCC3)nc21` [ENOXACIN] showed an MIC of 0.2 µg/mL (≈ 0.624 µM).

`CN(C)c1c(F)cc2c(=O)c(C(=O)O)c3scc4n3c2c1OC4` returned a minimal inhibitory concentration (MIC) of 0.39 µg/mL (≈ 1.17 µM).

With `O=C(O)c1c(=O)c2cc(F)c(N3CCOCC3)c3c2n2c(csc12)CO3`, the minimum inhibitory concentration (MIC) came to 0.39 µg/mL (≈ 1.04 µM).

As for `CC1CN(c2c(F)cc3c(=O)c(C(=O)O)c4scc5n4c3c2OC5)CCN1` (configuration not stated), the minimal inhibitory concentration (MIC) worked out at 0.2 µg/mL (≈ 0.514 µM).
